The target of data set [1] is T1, Protease (Human immunodeficiency virus 1, UniProt Q9YQ12). Nature of the data set: Inhibition of HIV1 recombinant protease by fluorometric assay. In short, it runs like this:
(§1)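 HIV-1 protease was cloned and expressed heterologously in E. coli. K_i values were determined in a fluorometric assay.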

In data set [2] the test system is Human immunodeficiency virus 1. The data set can be described thus: Antiviral activity against HIV1 3B bearing wild type protease infected in human MT4 cells assessed as inhibition of virus-induced cytopathic effect after 5 days by XTT assay. It counts as functional, organism-based. The note with it: Human immunodeficiency virus 1, 3B, MT4, 120 h. The gist of the method:
(§2)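 MT-4 cells (2 ×10⁴ cells/well) got 5-fold serial compound dilutions together with 20–50 TCID of HIV IIIb. The virus was wild type, or an M46I/V82F/I84V mutant isolated after 20 passages of IIIb in MT4 cells under increasing ritonavir. Cell viability was read with XTT after five days. EC₅₀ came from dose–response curves of percent cytoprotection.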
On the technique in general: Cytopathic effects are the visible damage that an infection or toxin causes in cultured cells.

The test system of data set [3] is Human immunodeficiency virus 1. The data set can be described thus: Antiviral activity against HIV1 3B bearing protease with M46I, V82F and I84V mutation infected in human MT4 cells assessed as inhibition of virus-induced cytopathic effect after 5 days by XTT assay. In kind it is functional, organism-based. The note with it: Human immunodeficiency virus 1, 3B, MT4, 120 h. The gist of the method: (§3)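 HIV IIIb resistant variant (M46I, V82F, I84V) obtained after 20 passages in MT4 cells under rising ritonavir. MT4 cells (2×10⁴/well) received 5-fold serial compound dilutions together with 20–50 TCID of wild-type or mutant IIIb. After 5 days, cytopathic effect was read as viability by XTT. EC50 was taken from dose-response curves of percent cytoprotection.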

In data set [4] the test system is Human immunodeficiency virus 1. The data set can be described thus: Ratio of EC50 for HIV1 3B bearing protease with M46I, V82F and I84V mutation to EC50 for HIV1 3B bearing wild type protease. It counts as functional. The gist of the method: as §3
Data set [5] addresses T1, Protease. The data set can be described thus: Inhibition of HIV1 protease. In short, it runs like this:
as §1

The subject of data set [6] is Human immunodeficiency virus 1. Nature of the data set: Antiviral activity against HIV1. In kind it is functional, organism-based. The gist of the method:
as §2

Data set [7] in a line: Apparent permeability across human Caco-2 cell membrane. It counts as ADME, cell-based.

As usually defined, the Ki is a dissociation constant, usually derived from enzyme kinetics or from competition with a known ligand. By EC50 is commonly meant the concentration needed to bring the measured effect to its halfway point. As a reminder, the Papp is the rate of passage across a membrane or cell layer, normalised by area and donor concentration.

T1 sequence (Q9YQ12 whole entry): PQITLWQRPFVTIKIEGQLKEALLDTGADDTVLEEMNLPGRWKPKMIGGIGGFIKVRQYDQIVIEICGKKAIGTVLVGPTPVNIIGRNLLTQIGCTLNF

On to `CNC(=O)[C@H](CCOC)NC(=O)[C@H](OCc1ccccc1)[C@H](O)[C@@H](O)[C@@H](OCc1ccccc1)C(=O)N[C@H]1c2ccccc2C[C@H]1O`, for which the Ki at Protease [1] worked out at 10 nM. For the same compound, the results for the EC50 in data set [2] and in data set [3] were 1800 nM and 6900 nM, respectively. Moreover, the Ratio EC50 in data set [4] worked out at 3.

Consider `O=C(N[C@H]1c2ccccc2C[C@H]1O)[C@H](OCc1ccccc1)[C@H](O)[C@@H](O)[C@@H](OCc1ccccc1)C(=O)N[C@H]1c2ccccc2C[C@H]1O`, for which the Ki at Protease [5] amounted to 0.6 nM. The EC50 in data set [6] came to 100 nM.

Regarding `CNC(=O)[C@@H](NC(=O)[C@H](OCc1ccccc1)[C@H](O)[C@@H](O)[C@@H](OCc1ccccc1)C(=O)N[C@H]1c2ccccc2C[C@H]1O)C(C)COC` (single isomer, unassigned; 4d), the inhibition constant (Ki) at Protease [1] was 18 nM. The values for the EC50 in data set [2] and in data set [3] were 3500 nM and above 10000 nM, respectively. In data set [4], the Ratio EC50 is above 2.

For `CNC(=O)[C@H](NC(=O)[C@H](OCc1ccccc1)[C@H](O)[C@@H](O)[C@@H](OCc1ccccc1)C(=O)N[C@H]1c2ccccc2C[C@H]1O)C1COC1`, the Ki on Protease [1] was determined as 99 nM. For the same compound, the EC50 in data set [2] and in data set [3] was above 10000 nM throughout.

`CNC(=O)[C@@H](NC(=O)[C@H](OCc1ccccc1)[C@H](O)[C@@H](O)[C@@H](OCc1ccccc1)C(=O)N[C@H]1c2ccccc2C[C@H]1O)C1COC1`: at Protease [1], the Ki came out at 10 nM. Also, the EC50 in data set [2] was 5400 nM; in data set [3], above 10000 nM. Moreover, the Ratio EC50 in data set [4] was above 1.6.

In the case of `CNC(=O)[C@@H](NC(=O)[C@H](OCc1ccccc1)[C@H](O)[C@@H](O)[C@@H](OCc1ccccc1)C(=O)N[C@H]1c2ccccc2C[C@H]1O)C(C)COC` (single isomer, unassigned; 4e), the Ki on Protease [1] amounted to 0.7 nM. Moreover, the values for the EC50 in data set [2] and in data set [3] were 330 nM and 1300 nM, respectively. The Ratio EC50 in data set [4] was found to be 4.

On to `CC(C)[C@H](NC(=O)[C@H](OCc1ccccc1)[C@H](O)[C@@H](O)[C@@H](OCc1ccccc1)C(=O)N[C@H]1c2ccccc2C[C@H]1O)C(=O)NCCF`, for which the inhibitory constant (Ki) on Protease [1] turned out to be 1 nM. For the same compound, the figures for the EC50 in data set [2] and in data set [3] were 170 nM and 440 nM, respectively. Besides, the Ratio EC50 in data set [4] is 3. For the same compound, the Papp in data set [7] amounted to 1.6 ×10⁻⁶ cm/s.

Consider `CNC(=O)[C@@H](NC(=O)[C@H](OCc1ccccc1)[C@H](O)[C@@H](O)[C@@H](OCc1ccccc1)C(=O)N[C@H]1c2ccccc2C[C@H]1O)C(C)C`, for which the inhibition constant (Ki) at Protease [1] and on Protease [5] was 0.2 nM each time. For the same compound, the EC50 worked out at 140 nM in data set [2], 1200 nM in data set [3] and 140 nM in data set [6]. Further, the Ratio EC50 in data set [4] stood at 9. In addition, the Papp in data set [7] came out at 1.4 ×10⁻⁶ cm/s.

Consider `CC(C)[C@H](NC(=O)[C@H](OCc1ccccc1)[C@H](O)[C@@H](O)[C@@H](OCc1ccccc1)C(=O)N[C@H]1c2ccccc2C[C@H]1O)C(=O)NCC(F)(F)F`, for which the Ki on Protease [1] is 1.9 nM. Moreover, the results for the EC50 in data set [2] and in data set [3] were 150 nM and 920 nM, respectively. For the same compound, the Ratio EC50 in data set [4] was 5. The Papp in data set [7] was determined as 2.9 ×10⁻⁶ cm/s.

Regarding `COCCNC(=O)[C@@H](NC(=O)[C@H](OCc1ccccc1)[C@H](O)[C@@H](O)[C@@H](OCc1ccccc1)C(=O)N[C@H]1c2ccccc2C[C@H]1O)C(C)C`, at Protease [1], the Ki was 2.3 nM. The EC50 in data set [2] came out at 250 nM; in data set [3], 1200 nM. Also, the Ratio EC50 in data set [4] was 5.
